Measured values reported in ChEMBL document CHEMBL1275291, “Design, synthesis and in vitro evaluation of antitubercular and antimicrobial activity of some novel pyranopyrimidines” (2010).
Converted amounts (≈) assume the structure as drawn.

Experiments:
Format in all cases: functional
Staphylococcus aureus = test: Antimicrobial activity against Staphylococcus aureus ATCC 25923 after 24 hrs by serial dilution method; settings: ATCC 25923, 24 h
Escherichia coli = test: Antimicrobial activity against Escherichia coli ATCC 25922 after 24 hrs by serial dilution method; settings: ATCC 25922, 24 h
Streptococcus pyogenes = test: Antimicrobial activity against Streptococcus pyogenes MTCC 443 after 24 hrs by serial dilution method; settings: MTCC 443, 24 h
Aspergillus niger = test: Antimicrobial activity against Aspergillus niger MTCC 282 after 24 hrs by serial dilution method
[1] = tested on: Mycobacterium tuberculosis; test: Antitubercular activity against Mycobacterium tuberculosis H37Rv ATCC 27294 by agar microdilution method
Summary of the method: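 Twofold dilutions in Middlebrook 7H10 agar with OADC supplement, 3 mL per well in 24-well plates, in duplicate. Final concentrations 1000, 500, 250, 125 and 62.5. Known CFU of H37Rv culture dispensed on top of agar in a negative-pressure biosafety hood. Incubated at 37 °C in a CO2 incubator. MIC read as the lowest concentration completely inhibiting growth and colony formation.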

Pseudomonas aeruginosa = test: Antimicrobial activity against Pseudomonas aeruginosa MTCC 441 after 24 hrs by serial dilution method; settings: MTCC 441, 24 h

Molecule	MIC (Staphylococcus aureus) [µg/mL]	MIC (Escherichia coli) [µg/mL]	MIC (Streptococcus pyogenes) [µg/mL]	MIC (Aspergillus niger; MTCC 282, 24 h) [µg/mL]	MIC [1] [µg/mL]	MIC (Pseudomonas aeruginosa) [µg/mL]	MIC (Aspergillus niger) [µg/mL]
O=C(O)c1cn(C2CC2)c2cc(N3CCNCC3)c(F)cc2c1=O [CIPROFLOXACIN]	50 (≈ 151 µM)	25 (≈ 75.4 µM)	50 (≈ 151 µM)				
COC1=CC(=O)C[C@@H](C)[C@]12Oc1c(Cl)c(OC)cc(OC)c1C2=O [GRISEOFULVIN]				100 (≈ 283 µM)			
CO[C@H]1/C=C/O[C@@]2(C)Oc3c(C)c(O)c4c(O)c(c(/C=N/N5CCN(C)CC5)c(O)c4c3C2=O)NC(=O)/C(C)=C\C=C\[C@H](C)[C@H](O)[C@@H](C)[C@@H](O)[C@@H](C)[C@H](OC(C)=O)[C@@H]1C [RIFAMPIN]					40 (≈ 48.6 µM)		
COc1ccc(C2C(C#N)=C(N)Oc3c2ccc2ccccc32)cc1 (stereo not given)	500 (≈ 1520 µM)	500 (≈ 1520 µM)	500 (≈ 1520 µM)	500 (≈ 1520 µM)	1000 (≈ 3050 µM)	1000 (≈ 3050 µM)	
COc1ccc(C2C(C#N)=C(N)Oc3ccccc32)cc1 (stereo not given)	250 (≈ 898 µM)	500 (≈ 1800 µM)	250 (≈ 898 µM)	1000 (≈ 3590 µM)	500 (≈ 1800 µM)	500 (≈ 1800 µM)	
COc1ccc(C2C(C#N)=C(N)Oc3ccc4ccccc4c32)cc1 (stereo not given)	250 (≈ 761 µM)	150 (≈ 457 µM)	250 (≈ 761 µM)	1000 (≈ 3050 µM)	1000 (≈ 3050 µM)	500 (≈ 1520 µM)	
COc1ccc(C2c3ccc4cccnc4c3Oc3[nH]c(=O)nc(N)c32)cc1 (stereo not given)	62.5 (≈ 168 µM)	125 (≈ 336 µM)	125 (≈ 336 µM)	250 (≈ 671 µM)		125 (≈ 336 µM)	
NYSTATIN							100
CC1(C)S[C@@H]2[C@H](NC(=O)[C@H](N)c3ccccc3)C(=O)N2[C@H]1C(=O)O [AMPICILLIN]	100 (≈ 286 µM)	100 (≈ 286 µM)	250 (≈ 715 µM)			100 (≈ 286 µM)	
COc1ccc(C2C(C#N)=C(N)Oc3c2ccc2cccnc32)cc1 (stereo not given)	125 (≈ 380 µM)	250 (≈ 759 µM)	125 (≈ 380 µM)	500 (≈ 1520 µM)	250 (≈ 759 µM)	250 (≈ 759 µM)	
COc1ccc(C2C(C#N)=C(N)Oc3cc(O)ccc32)cc1 (stereo not given)	125 (≈ 425 µM)	250 (≈ 849 µM)	125 (≈ 425 µM)	500 (≈ 1700 µM)	250 (≈ 849 µM)	250 (≈ 849 µM)	
